# Tests used:
# Rattus norvegicus [1] = experiment: Effect of compound on aspartate aminotransferase (AST) levels in 4th group of normal chow-fed male rats after a dose of 10 mg/kg/day; type: functional, organism-based
# In short: (§1)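 Male Sprague–Dawley CD rats (60–80 g) on standard chow under a reversed 12 h light/dark cycle. Compound was suspended in 1.3% Tween 80/0.25% CMC and given as a single daily oral gavage dose for 4 days. Rats were fasted overnight and killed 24 h after the last dose. Serum ALT, AST, ALKP and LDH were read on a clinical analyzer. Weight gain was start versus end weight. Mean ± SEM, n = 6.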
# Cricetinae gen. sp. [2] = experiment: Effect of compound on liver weight in 2nd group of cholesterol-fed male hamsters at 10 mg/kg/day after 14 days of treatment; type: functional
# In short: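 Male Syrian Golden hamsters, 90–100 g, fed chow plus 0.25% cholesterol for 2 weeks before and throughout dosing. Compound suspended in 2% Tween 80 in saline, given by oral gavage for 14 days; vehicle controls. Fasted 4 h, last dose 2 h before sacrifice, then weighed and blood and liver collected. Liver enzymes read on a clinical analyzer. Six per group, mean ± SEM.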
# Rattus norvegicus [3] = experiment: Effect of compound on lactic dehydrogenase (LDH) levels in 3rd group of normal chow-fed male rats after a dose of 5 mg/kg/day; type: functional, organism-based; in short: as §1
# Rattus norvegicus [4] = experiment: Effect of compound on aspartate aminotransferase (AST) levels in 7th group of normal chow-fed male rats after a dose of 100 mg/kg/day; type: functional, organism-based; in short: as §1
# Cricetinae gen. sp. [5] = experiment: Effect of compound on alanine aminotransferase (ALT) levels in 4th group of cholesterol-fed male hamsters at 100 mg/kg/day after 14 days of treatment; settings: Mesocricetus auratus
# Rattus norvegicus [6] = experiment: Effect of compound on relative liver weight in 7th group of normal chow-fed male rats after a dose of 100 mg/kg/day; type: functional
# In short: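 Chow-fed male Sprague–Dawley CD rats, 60–80 g, dosed by oral gavage once daily for 4 days in 1.3% Tween 80/0.25% CMC. Fasted overnight and sacrificed 24 h after the last dose. Liver weight expressed as % of body weight at termination. Six per group, mean ± SEM.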
# Rattus norvegicus [7] = experiment: Percent change in triglycerides following oral administration of compound in normal chow-fed rats at 100 mg/kg/day for 4 days; type: functional
# In short: (§2)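 Chow-fed male Sprague–Dawley CD rats, 60–80 g, gavaged 100 mg/kg/day for 4 days in 1.3% Tween 80/0.25% CMC. Fasted overnight, bled 24 h after the last dose. Total cholesterol and glycerol-blanked triglycerides read enzymatically; lipoproteins by FPLC with cholesterol per fraction. % change versus control; six per group, p < 0.05.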
# Cricetinae gen. sp. [8] = experiment: Effect of compound on alkaline phosphatase (ALKP) levels in 2nd group of cholesterol-fed male hamsters at 10 mg/kg/day after 14 days of treatment; settings: Mesocricetus auratus
# Rattus norvegicus [9] = experiment: Effect of compound on serum apolipoprotein A1 concentration in chow-fed male rats at a dose of 0 mg/kg/day; type: functional, organism-based
# In short: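 Separate dose-response study in male Sprague–Dawley CD rats, 60–80 g, on chow. Oral gavage once daily for 4 days in 1.3% Tween 80 / 0.25% CMC; fasted overnight, bled 24 h after last dose. Apo-A1 by ELISA with rabbit anti-rat primary, alkaline phosphatase-conjugated anti-rabbit IgG and p-nitrophenyl phosphate substrate. HDL-C by FPLC fractionation. Mean ± SEM, six per group.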
# Rattus norvegicus [10] = experiment: Effect of compound on low-density lipoprotein cholesterol levels in 3rd group of normal chow-fed male rats after a dose of 5 mg/kg/day; type: functional, organism-based
# In short: (§3)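 Male Sprague–Dawley CD rats, 60–80 g, on standard chow with reverse 12 h light/dark cycle. One oral gavage dose daily for 4 days, suspended in 1.3% Tween 80 and 0.25% CMC. Fasted overnight; sacrificed 24 h after the last dose. Serum TC on clinical analyzer, lipoproteins by FPLC with cholesterol per fraction, T4 on analyzer. Mean ± SEM, six rats per group.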
# Cricetinae gen. sp. [11] = experiment: Percent change in high-density lipoprotein cholesterol following oral administration of compound in hypercholesterolemic hamsters at 100 mg/kg/day for 14 days; type: functional
# In short: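 Male Syrian Golden hamsters pre-fed chow plus 0.25% cholesterol for 2 weeks and kept on it. Dosed 100 mg/kg/day by oral gavage in 2% Tween 80/saline for 14 days. Serum total cholesterol and glycerol-blanked triglycerides read enzymatically; lipoproteins separated by FPLC with cholesterol measured in each fraction. % change versus vehicle controls; six per group, p < 0.05.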
# Mesocricetus auratus = experiment: Effect of compound on gain in body weight in 4th group of cholesterol-fed male hamsters at 100 mg/kg/day after 14 days of treatment
# Rattus norvegicus [12] = experiment: Effect of compound on low-density lipoprotein cholesterol levels in 6th group of normal chow-fed male rats after a dose of 50 mg/kg/day; type: functional, organism-based; in short: as §3
# Cricetinae gen. sp. [13] = experiment: Effect of compound on alanine aminotransferase (ALT) levels in 2nd group of cholesterol-fed male hamsters at 10 mg/kg/day after 14 days of treatment; settings: Mesocricetus auratus
# Rattus norvegicus [14] = experiment: Percent change in very low-density lipoprotein cholesterol following oral administration of compound in normal chow-fed rats at 100 mg/kg/day for 4 days; type: functional; in short: as §2
# Rattus norvegicus [15] = experiment: Effect of compound on alanine aminotransferase (ALT) levels in 4th group of normal chow-fed male rats after a dose of 10 mg/kg/day
# Rattus norvegicus [16] = experiment: Percent change in total plasma cholesterol in hypercholesterolemic rats dosed at 100 mg/kg/day for 8 days; type: functional
smiles,measurement,setting,value
CCN1CC(=O)N(c2cc(Cl)ccc2C)C1=S,Level,Rattus norvegicus [1],182 U l-1
same,Liver weight,Cricetinae gen. sp. [2],9.08 g
same,Level,Rattus norvegicus [3],743 U l-1
same,Level,Rattus norvegicus [4],214 U l-1
same,Level,Cricetinae gen. sp. [5],639 U l-1
same,Relative liver weight,Rattus norvegicus [6],4.5%
same,Change,Rattus norvegicus [7],-23.1%
same,Level,Cricetinae gen. sp. [8],147 U l-1
same,Serum level,Rattus norvegicus [9],63.2 mg/dL
same,Serum level,Rattus norvegicus [10],6 mg/dL
same,Change,Cricetinae gen. sp. [11],43%
same,Body weight,Mesocricetus auratus,9 g
same,Serum level,Rattus norvegicus [12],7.1 mg/dL
same,Level,Cricetinae gen. sp. [13],134 U l-1
same,Change,Rattus norvegicus [14],-17.2%
same,Level,Rattus norvegicus [15],58 U l-1
same,Change,Rattus norvegicus [16],53%
